≈ marks a conversion by molar mass, not a printed value.
Legend:
Staphylococcus aureus [1] = assay: Antimicrobial activity against oxacillin- and methicillin-resistant Staphylococcus aureus isolate Sa-OXA-R2 after 18 to 24 hrs by alamar blue assay; assay type: functional
Outline: (§1)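 Broth microdilution per NCCLS standard, Mueller-Hinton broth, 8-point twofold dilutions; exponentially growing cells at 5 10^5 cells/ml with compound, 18–24 h at 37 C; 20% Alamar blue added, fluorescence read; MIC90 taken as lowest concentration preventing at least 90% growth.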

Bacillus subtilis = assay: Antimicrobial activity against Bacillus subtilis ATCC 23857 after 18 to 24 hrs by alamar blue assay; assay type: functional
Outline: (§2)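 Broth microdilution per NCCLS in Mueller-Hinton broth, 8-point twofold dilutions, 384-well format. Exponential-phase cells at 5 × 10^5 cells/ml incubated with compound 18–24 h at 37 °C, then 20% Alamar blue added and fluorescence read. MIC90 taken as the lowest concentration preventing at least 90% bacterial growth.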

Escherichia coli = assay: Antimicrobial activity against Escherichia coli ATCC […] after 18 to 24 hrs by alamar blue assay; assay type: functional; details: Escherichia coli; read-out: MIC; outline: as §2
Pseudomonas aeruginosa = assay: Antimicrobial activity against Pseudomonas aeruginosa ATCC 25619 after 18 to 24 hrs by alamar blue assay; assay type: functional; details: Pseudomonas aeruginosa, ATCC 25619; read-out: MIC; outline: as §2
Acinetobacter baumannii = assay: Antimicrobial activity against Acinetobacter baumannii ATCC 49139 after 18 to 24 hrs by alamar blue assay; assay type: functional; details: Acinetobacter baumannii, ATCC 49139; read-out: MIC; outline: as §2
[2] = test system: Stenotrophomonas maltophilia; assay: Antimicrobial activity against Stenotrophomonas maltophilia ATCC 13637 after 18 to 24 hrs by alamar blue assay; assay type: functional; details: Stenotrophomonas maltophilia, ATCC 13637; read-out: MIC; outline: as §2
Serratia marcescens = assay: Antimicrobial activity against Serratia marcescens ATCC 14756 after 18 to 24 hrs by alamar blue assay; assay type: functional; details: Serratia marcescens, ATCC 14756; read-out: MIC; outline: as §2
[3] = test system: Mycolicibacterium smegmatis; assay: Antimicrobial activity against Mycobacterium smegmatis BCRC 11565 after 18 to 24 hrs by alamar blue assay; assay type: functional; details: Mycolicibacterium smegmatis, BCRC 11565; read-out: MIC; outline: as §2
Staphylococcus aureus [4] = assay: Antimicrobial activity against methicillin-resistant Staphylococcus aureus isolate NTUH4722 after 18 to 24 hrs by alamar blue assay; assay type: functional; outline: as §1
Staphylococcus aureus [5] = assay: Antimicrobial activity against methicillin-resistant Staphylococcus aureus ATCC 33592 after 18 to 24 hrs by alamar blue assay; assay type: functional; details: Staphylococcus aureus, ATCC 33592; read-out: MIC; outline: as §1
Staphylococcus aureus [6] = assay: Antimicrobial activity against Staphylococcus aureus ATCC 29213 after 18 to 24 hrs by alamar blue assay

| SMILES | MIC (Staphylococcus aureus [1]) [µg/mL] | MIC (Bacillus subtilis) [µg/mL] | MIC (Escherichia coli) [µg/mL] | MIC (Pseudomonas aeruginosa) [µg/mL] | MIC (Acinetobacter baumannii) [µg/mL] | MIC [2] [µg/mL] | MIC (Serratia marcescens) [µg/mL] | MIC [3] [µg/mL] | MIC (Staphylococcus aureus [4]) [µg/mL] | MIC (Staphylococcus aureus [5]) [µg/mL] | MIC (Staphylococcus aureus [6]) [µg/mL] |
| --- | --- | --- | --- | --- | --- | --- | --- | --- | --- | --- | --- |
| Cc1ccccc1NS(=O)(=O)c1ccc2c(c1)NC(=O)C(C)S2 (stereo not given) | 1.2 (≈ 3.44 µM) | < 0.03 | > 256 | > 256 | > 256 | > 256 | > 256 | > 64 | 1.2 (≈ 3.44 µM) | 1.2 (≈ 3.44 µM) | 1.2 (≈ 3.44 µM) |
| O=C(Nc1ccc(-c2nc3ccccc3[nH]2)cc1)c1ccc([N+](=O)[O-])o1 | 4 (≈ 11.5 µM) | 0.06 (≈ 0.172 µM) | 256 (≈ 735 µM) | 128 (≈ 367 µM) | 12 (≈ 34.5 µM) | 32 (≈ 91.9 µM) | 32 (≈ 91.9 µM) | 0.5 (≈ 1.44 µM) | 8 (≈ 23 µM) | 0.25 (≈ 0.718 µM) | 0.125 (≈ 0.359 µM) |
| CCc1cc(O)nc(N2NC(C)=CC2NC(=O)c2ccccc2Cl)n1 (stereo not given) | 1.2 (≈ 3.34 µM) | 0.25 (≈ 0.695 µM) | > 256 | > 256 | > 256 | > 256 | > 256 | 0.25 (≈ 0.695 µM) | 1.2 (≈ 3.34 µM) | 1.2 (≈ 3.34 µM) | 1.2 (≈ 3.34 µM) |
| CC(C)N1C(=O)/C(=C/c2ccc([N+](=O)[O-])o2)SC1=S | 1 (≈ 3.35 µM) | < 0.03 | 16 (≈ 53.6 µM) | 2 (≈ 6.7 µM) | > 256 | > 256 | > 256 | 1 (≈ 3.35 µM) | 2 (≈ 6.7 µM) | 1 (≈ 3.35 µM) | 0.25 (≈ 0.838 µM) |
| CCCc1cc(O)nc(N2NC(C)=CC2NC(=O)c2ccccc2Cl)n1 (stereo not given) | 2 (≈ 5.35 µM) | 0.25 (≈ 0.669 µM) | > 256 | > 256 | > 256 | > 256 | > 256 | 0.25 (≈ 0.669 µM) | 1 (≈ 2.67 µM) | 0.5 (≈ 1.34 µM) | 1 (≈ 2.67 µM) |
| CCc1c(C)nc(N2NC(C)=CC2NC(=O)c2ccccc2I)nc1O (stereo not given) | 0.5 (≈ 1.07 µM) | 0.25 (≈ 0.537 µM) | > 256 | > 256 | > 256 | > 256 | > 256 | 0.25 (≈ 0.537 µM) | 0.5 (≈ 1.07 µM) | 1 (≈ 2.15 µM) | 0.5 (≈ 1.07 µM) |
| CCOc1ccc2nc(NC(=O)c3ccc([N+](=O)[O-])o3)sc2c1 | 16 (≈ 48 µM) | 0.06 (≈ 0.18 µM) | 256 (≈ 768 µM) | 128 (≈ 384 µM) | 12 (≈ 36 µM) | 32 (≈ 96 µM) | 32 (≈ 96 µM) | 0.5 (≈ 1.5 µM) | 16 (≈ 48 µM) | 4 (≈ 12 µM) | 2 (≈ 6 µM) |
| CC[C@@H](C)[C@H](NC(=O)Cc1c(C)c2cc3c(-c4ccc(Cl)cc4)coc3c(C)c2oc1=O)C(=O)O | 2.5 (≈ 5.04 µM) | > 64 | > 256 | > 256 | > 256 | > 256 | > 256 | 1 (≈ 2.02 µM) | 2.5 (≈ 5.04 µM) | 2.5 (≈ 5.04 µM) | 2.5 (≈ 5.04 µM) |
| Cc1c(CC(=O)N[C@@H](C(=O)O)c2ccccc2)c(=O)oc2c(C)c3occ(-c4ccc(Cl)cc4)c3cc12 | 2.5 (≈ 4.85 µM) | > 64 | > 256 | > 256 | > 256 | > 256 | > 256 | 1 (≈ 1.94 µM) | 2.5 (≈ 4.85 µM) | 2.5 (≈ 4.85 µM) | 2.5 (≈ 4.85 µM) |
| O=C(Nc1cc(Cl)ccc1Cl)c1cc(Cl)cc(Cl)c1O | 2 (≈ 5.7 µM) | < 0.03 | 8 (≈ 22.8 µM) | 16 (≈ 45.6 µM) | 16 (≈ 45.6 µM) | 16 (≈ 45.6 µM) | 16 (≈ 45.6 µM) | 0.5 (≈ 1.42 µM) | 0.5 (≈ 1.42 µM) | 0.5 (≈ 1.42 µM) | 1 (≈ 2.85 µM) |
| Cc1ccc(NS(=O)(=O)c2ccc3c(c2)NC(=O)C(C)S3)c(C)c1 (stereo not given) | > 64 | < 0.03 | > 256 | > 256 | > 256 | > 256 | > 256 | > 64 | 4 (≈ 11 µM) | 32 (≈ 88.3 µM) | 2 (≈ 5.52 µM) |
| O=C1c2cc([N+](=O)[O-])cc3cc([N+](=O)[O-])cc(c23)C(=O)N1c1ccc(O)cc1 | 0.3 (≈ 0.791 µM) | 4 (≈ 10.5 µM) | > 256 | > 256 | > 256 | > 256 | > 256 | 4 (≈ 10.5 µM) | 2.5 (≈ 6.59 µM) | 2.5 (≈ 6.59 µM) | 2.5 (≈ 6.59 µM) |
| O=C(Nc1nnc(-c2ccc(Cl)cc2)o1)c1cccc(Br)c1 | 2 (≈ 5.28 µM) | 0.5 (≈ 1.32 µM) | > 256 | > 256 | > 256 | > 256 | > 256 | 0.5 (≈ 1.32 µM) | 2 (≈ 5.28 µM) | 0.5 (≈ 1.32 µM) | 0.5 (≈ 1.32 µM) |
| Cc1cccc(NS(=O)(=O)c2ccc3c(c2)NC(=O)C(C)S3)c1C (stereo not given) | 16 (≈ 44.1 µM) | < 0.03 | > 256 | > 256 | > 256 | > 256 | > 256 | > 64 | 16 (≈ 44.1 µM) | 64 (≈ 177 µM) | 2 (≈ 5.52 µM) |
| CCc1cc(O)nc(N2NC(C)=CC2NC(=O)c2ccccc2F)n1 (stereo not given) | 1 (≈ 2.91 µM) | 0.25 (≈ 0.728 µM) | > 256 | > 256 | > 256 | > 256 | > 256 | 0.25 (≈ 0.728 µM) | 2 (≈ 5.82 µM) | 4 (≈ 11.6 µM) | 1 (≈ 2.91 µM) |
| Cc1c(CCC(=O)O)c(=O)oc2c(C)c3occ(-c4ccc(Br)cc4)c3cc12 | 1 (≈ 2.27 µM) | > 64 | > 256 | > 256 | > 256 | > 256 | > 256 | 1 (≈ 2.27 µM) | 0.5 (≈ 1.13 µM) | 1 (≈ 2.27 µM) | 0.5 (≈ 1.13 µM) |
| O=C(Nc1nnc(-c2ccc(Br)cc2)o1)c1cccc(C(F)(F)F)c1 | 0.125 (≈ 0.303 µM) | 0.5 (≈ 1.21 µM) | > 256 | > 256 | > 256 | > 256 | > 256 | 0.5 (≈ 1.21 µM) | 0.5 (≈ 1.21 µM) | 1 (≈ 2.43 µM) | 1 (≈ 2.43 µM) |
| Cc1c(CC(=O)N[C@@H](CCCNC(N)=O)C(=O)O)c(=O)oc2c(C)c3occ(-c4ccc(Cl)cc4)c3cc12 | 2.5 (≈ 4.63 µM) | > 64 | > 256 | > 256 | > 256 | > 256 | > 256 | 1 (≈ 1.85 µM) | 2.5 (≈ 4.63 µM) | 2.5 (≈ 4.63 µM) | 1.25 (≈ 2.31 µM) |
| O=C1c2cccc3c([N+](=O)[O-])ccc(c23)C(=O)N1Cc1cccnc1 | 8 (≈ 24 µM) | 4 (≈ 12 µM) | > 256 | > 256 | > 256 | > 256 | > 256 | 4 (≈ 12 µM) | 8 (≈ 24 µM) | 2 (≈ 6 µM) | 8 (≈ 24 µM) |
| Cc1c(CC(=O)NCCCC(=O)O)c(=O)oc2c(C)c3occ(-c4ccc(Cl)cc4)c3cc12 | 2.5 (≈ 5.34 µM) | > 64 | > 256 | > 256 | > 256 | > 256 | > 256 | 1 (≈ 2.14 µM) | 2.5 (≈ 5.34 µM) | 2.5 (≈ 5.34 µM) | 2.5 (≈ 5.34 µM) |
| O=C1c2cc([N+](=O)[O-])cc3cc([N+](=O)[O-])cc(c23)C(=O)N1Nc1ccc(Cl)cc1 | 2.5 (≈ 6.06 µM) | 4 (≈ 9.69 µM) | > 256 | > 256 | > 256 | > 256 | > 256 | 4 (≈ 9.69 µM) | 2.5 (≈ 6.06 µM) | 2.5 (≈ 6.06 µM) | 2.5 (≈ 6.06 µM) |
| CCCCN(C)S(=O)(=O)c1ccc(C(=O)Nc2nnc(-c3cccc(OC)c3)o2)cc1 | 32 (≈ 72 µM) | 0.5 (≈ 1.12 µM) | > 256 | > 256 | > 256 | > 256 | > 256 | 0.5 (≈ 1.12 µM) | 16 (≈ 36 µM) | 8 (≈ 18 µM) | 4 (≈ 9 µM) |
| CCCc1cc(O)nc(N2NC(C)=CC2NC(=O)c2ccccc2F)n1 (stereo not given) | 1 (≈ 2.8 µM) | 0.25 (≈ 0.7 µM) | > 256 | > 256 | > 256 | > 256 | > 256 | 0.25 (≈ 0.7 µM) | 1 (≈ 2.8 µM) | 0.5 (≈ 1.4 µM) | 2 (≈ 5.6 µM) |
| O=C(Nc1nnc(-c2ccc(F)cc2)o1)c1ccc(Cl)s1 | 1.2 (≈ 3.71 µM) | 0.5 (≈ 1.54 µM) | > 256 | > 256 | > 256 | > 256 | > 256 | 0.5 (≈ 1.54 µM) | 1.2 (≈ 3.71 µM) | 1.2 (≈ 3.71 µM) | 1.2 (≈ 3.71 µM) |
| O=C(Nc1ccc(Cl)c(S(=O)(=O)Nc2cccc(Cl)c2)c1)c1ccc([N+](=O)[O-])o1 | 1.5 (≈ 3.29 µM) | 0.06 (≈ 0.132 µM) | 256 (≈ 561 µM) | 128 (≈ 281 µM) | 12 (≈ 26.3 µM) | 32 (≈ 70.1 µM) | 32 (≈ 70.1 µM) | 0.5 (≈ 1.1 µM) | 1.5 (≈ 3.29 µM) | 1.5 (≈ 3.29 µM) | 1.5 (≈ 3.29 µM) |

From ChEMBL document CHEMBL1629439, “High-throughput identification of antibacterials against methicillin-resistant Staphylococcus aureus (MRSA) and the transglycosylase” (Bioorg Med Chem, 2010)
